Data as given in ChEMBL document CHEMBL1151453, “Subinhibitory concentrations of azithromycin decrease nontypeable Haemophilus influenzae biofilm formation and Diminish established biofilms” (2008).
Values after ≈ are worked out from the molar mass of the structure shown. Active and inactive are the calls of the source. The rule behind the calls is not given here.

What was measured:
[1] = tested on: Haemophilus influenzae; experiment: Antimicrobial activity against nontypeable Haemophilus influenzae isolate 2019 expressing GFP isolated from patient with COPD assessed as inhibition biofilm formation at 0.25 ug/mL after 2 days; format: functional, organism-based
Method in brief: (§1)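 Flow cell: GFPmut3-expressing strain 2019 (kanamycin selection before inoculation) grown under a glass coverslip at 37°C. Medium was 1% BHI with NAD and hemin (1% final) in 150 mM NaCl, flowing at 0.08 ml/min, with or without antibiotic. Established-biofilm arm: no drug days 0–2, then drug days 2–4. Confocal imaging; biomass and maximal thickness by COMSTAT; n = 3.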

[2] = tested on: Haemophilus influenzae; experiment: Antimicrobial activity against nontypeable Haemophilus influenzae isolate 2019 expressing GFP isolated from patient with COPD assessed as maximal doubling time at 0.125 ug/mL using flow cell culture after 24 hrs; format: functional
Method in brief: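 Growth curves: overnight strain 2019 culture, 1 ml diluted into 24 ml supplemented BHI (starting OD600 <0.050), antibiotic 0.03–2 μg/ml. Shaken at 37°C, OD600 read hourly. Maximal doubling time taken from the curves. Also repeated in flow-cell medium (1% supplemented BHI in 150 mM NaCl).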

[3] = tested on: Haemophilus influenzae; experiment: Antimicrobial activity against nontypeable Haemophilus influenzae isolate 2019 expressing GFP isolated from patient with COPD assessed as growth inhibition at 0.125 ug/mL […]; format: functional, organism-based
[4] = tested on: Haemophilus influenzae; experiment: Antimicrobial activity against nontypeable Haemophilus influenzae isolate 2019 expressing GFP isolated from patient with COPD by broth microdilution method; format: functional
Method in brief: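 MIC for strain 2019 carrying pRSM2211, by CLSI broth microdilution, done in a clinical microbiology laboratory.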

[5] = tested on: Haemophilus influenzae; experiment: Antimicrobial activity against nontypeable Haemophilus influenzae isolate 2019 expressing GFP isolated from patient with COPD assessed as decrease biofilm formation at 0.125 ug/mL after 2 days using flow cell culture relative to control; format: functional, organism-based
Method in brief: (§2)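 Flow cell: GFPmut3-expressing strain 2019 (pRSM2211, kanamycin selection before inoculation) attached under a glass coverslip. Medium: 1% BHI with NAD and hemin ([…]) in 150 mM NaCl, 0.08 ml/min flow, 37°C. Antibiotic at 0.125 μg/ml, either from inoculation or added after 2 days. Confocal imaging; biomass and maximal thickness by COMSTAT (n = 3).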

[6] = tested on: Haemophilus influenzae; experiment: Antimicrobial activity against nontypeable Haemophilus influenzae isolate 2019 expressing GFP isolated from patient with COPD assessed as decrease biomass of biofilm at 0.125 ug/mL after 2 days using flow cell culture relative to control; format: functional, organism-based; method in brief: as §2
[7] = tested on: Haemophilus influenzae; experiment: Antimicrobial activity against nontypeable Haemophilus influenzae isolate 2019 expressing GFP isolated from patient with COPD assessed as decrease maximal thickness of biofilm at 0.125 ug/mL after 2 days using flow cell culture relative to control; format: functional, organism-based; method in brief: as §2
[8] = tested on: Haemophilus influenzae; experiment: Antimicrobial activity against nontypeable Haemophilus influenzae isolate 2019 expressing GFP isolated from patient with COPD assessed as decrease in biomass of biofilm in 2 days established biofilm at 0.125 ug/mL after 4 days using flow cell culture; format: functional, organism-based; method in brief: as §2
[9] = tested on: Haemophilus influenzae; experiment: Antimicrobial activity against nontypeable Haemophilus influenzae isolate 2019 expressing GFP isolated from patient with COPD assessed as decrease in maximum thickness of biofilm in 2 days established biofilm at 0.125 ug/mL after 4 days using flow cell culture; format: functional, organism-based; method in brief: as §2
[10] = tested on: Haemophilus influenzae; experiment: Antimicrobial activity against nontypeable Haemophilus influenzae isolate 2019 expressing GFP isolated from patient with COPD assessed as decrease in biomass of biofilm at 0.125 ug/mL incubated for 2 days measured after day 4 using flow cell culture; format: functional, organism-based; method in brief: as §2
[11] = tested on: Haemophilus influenzae; experiment: Antimicrobial activity against nontypeable Haemophilus influenzae isolate 2019 expressing GFP isolated from patient with COPD assessed as decrease in maximal thickness of biofilm at 0.125 ug/mL incubated for 2 days measured after days 4 using flow cell culture; format: functional, organism-based; method in brief: as §2
[12] = tested on: Haemophilus influenzae; experiment: Antimicrobial activity against nontypeable Haemophilus influenzae isolate 2019 expressing GFP isolated from patient with COPD assessed as decrease in biofilm formation at 0.125 ug/mL treated for 4 days measured on day 2 to 4 using flow cell culture; format: functional, organism-based; method in brief: as §2
[13] = tested on: Haemophilus influenzae; experiment: Antimicrobial activity against nontypeable Haemophilus influenzae isolate 2019 expressing GFP isolated from patient with COPD assessed as decrease in established biofilm formation at 0.125 ug/mL treated for 4 days measured on day 2 to 4 using flow cell culture; format: functional, organism-based; method in brief: as §2
[14] = tested on: Haemophilus influenzae; experiment: Antimicrobial activity against azithromycin-resistant nontypeable Haemophilus influenzae isolate S34 assessed as inhibition of biofilm formation at >64 ug/mL; format: functional, organism-based
Method in brief: (§3)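 Static-culture biofilm: mid-log-phase bacteria in BHI broth with 10 μg/ml hemin and 10 μg/ml NAD, azithromycin 0.06 to 64 μg/ml, flat-bottom polystyrene 96-well plates, 37°C. Planktonic growth read hourly as A490 over the first 7 h. Biomass at the air-liquid interface stained with crystal violet at 24 h, same wells. Representative data, n = 3.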

[15] = tested on: Haemophilus influenzae; experiment: Antimicrobial activity against azithromycin-resistant nontypeable Haemophilus influenzae isolate S43 assessed as inhibition of biofilm formation at >64 ug/mL; format: functional, organism-based; method in brief: as §3
[16] = tested on: Haemophilus influenzae; experiment: Antimicrobial activity against azithromycin-resistant nontypeable Haemophilus influenzae isolate S44 assessed as inhibition of biofilm formation at >64 ug/mL; format: functional, organism-based; method in brief: as §3
[17] = tested on: Haemophilus influenzae; experiment: Antimicrobial activity against azithromycin-resistant nontypeable Haemophilus influenzae isolate S61 assessed as inhibition of biofilm formation at >64 ug/mL; format: functional, organism-based; method in brief: as §3
[18] = tested on: Haemophilus influenzae; experiment: Antimicrobial activity against nontypeable Haemophilus influenzae isolate 2019 expressing GFP isolated from patient with COPD assessed as inhibition of biofilm formation at 0.25 ug/ml after 7 hrs using crystal violet; format: functional, organism-based
[19] = tested on: Haemophilus influenzae; experiment: Antimicrobial activity against azithromycin-resistant nontypeable Haemophilus influenzae isolate S52 assessed as inhibition of biofilm formation at 8 ug/mL after 7 hrs using crystal violet; format: functional, organism-based
[20] = tested on: Haemophilus influenzae; experiment: Antimicrobial activity against azithromycin-resistant nontypeable Haemophilus influenzae isolate S53 assessed as inhibition of biofilm formation at 16 ug/mL after 7 hrs using crystal violet; format: functional, organism-based
[21] = tested on: Haemophilus influenzae; experiment: Antimicrobial activity against azithromycin-resistant nontypeable Haemophilus influenzae isolate S57 assessed as inhibition of biofilm formation at 64 ug/mL after 7 hrs using crystal violet; format: functional, organism-based
[22] = tested on: Haemophilus influenzae; experiment: Antimicrobial activity against nontypeable Haemophilus influenzae isolate 2019 expressing GFP isolated from patient with COPD assessed as viability at 0.125 ug/mL after 2 days using flow cell culture; format: functional, organism-based
Method in brief: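 Flow-cell biofilms of GFP-expressing strain 2019 grown 2 days with or without 0.125 μg/ml antibiotic, then stained with propidium iodide for 15 min.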

[23] = tested on: Haemophilus influenzae; experiment: Antimicrobial activity against nontypeable Haemophilus influenzae isolate 2019 expressing GFP isolated from patient with COPD assessed as viability at 0.125 ug/mL incubated for 2 days measured on day 4 using flow cell culture; format: functional, organism-based
[24] = tested on: Haemophilus influenzae; experiment: Antimicrobial activity against nontypeable Haemophilus influenzae isolate 2019 expressing GFP isolated from patient with COPD assessed as maximal doubling time at 0.25 ug/mL using flow cell culture after 24 hrs; format: functional, organism-based
[25] = tested on: Haemophilus influenzae; experiment: Antimicrobial activity against nontypeable Haemophilus influenzae isolate 2019 expressing GFP isolated from patient with COPD assessed as growth inhibition at 0.25 ug/mL using static culture after 24 hrs; format: functional, organism-based
[26] = tested on: Haemophilus influenzae; experiment: Antimicrobial activity against nontypeable Haemophilus influenzae isolate 2019 expressing GFP isolated from patient with COPD by […] assay; format: functional, organism-based
Method in brief: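 MIC for strain 2019 carrying pRSM2211 determined by CLSI broth microdilution and Etest, performed by a hospital clinical microbiology laboratory.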

[27] = tested on: Haemophilus influenzae; experiment: Antimicrobial activity against nontypeable Haemophilus influenzae isolate 2019 expressing GFP isolated from patient with COPD assessed as decrease in biofilm formation at 8 ug/mL after 2 days; format: functional, organism-based; method in brief: as §1
[28] = tested on: Haemophilus influenzae; experiment: Antimicrobial activity against nontypeable Haemophilus influenzae isolate 2019 expressing GFP isolated from patient with COPD assessed as decrease in biomass of biofilm at 16 ug/mL after 2 days; format: functional, organism-based; method in brief: as §1
[29] = tested on: Haemophilus influenzae; experiment: Antimicrobial activity against nontypeable Haemophilus influenzae isolate 2019 expressing GFP isolated from patient with COPD assessed as decrease in maximal thickness of biofilm at 16 ug/mL after 2 days; format: functional, organism-based; method in brief: as §1
[30] = tested on: Haemophilus influenzae; experiment: Antimicrobial activity against nontypeable Haemophilus influenzae isolate 2019 expressing GFP isolated from patient with COPD assessed as decrease in biomass of biofilm at 0.25 ug/mL after 2 days; format: functional, organism-based; method in brief: as §1
[31] = tested on: Haemophilus influenzae; experiment: Antimicrobial activity against nontypeable Haemophilus influenzae isolate 2019 expressing GFP isolated from patient with COPD assessed as decrease in maximal thickness of biofilm at 0.25 ug/mL after 2 days; format: functional, organism-based; method in brief: as §1
[32] = tested on: Haemophilus influenzae; experiment: Antimicrobial activity against nontypeable Haemophilus influenzae isolate 2019 expressing GFP isolated from patient with COPD assessed as decrease in biomass of biofilm at 0.25 ug/mL after 4 days; format: functional, organism-based; method in brief: as §1
[33] = tested on: Haemophilus influenzae; experiment: Antimicrobial activity against nontypeable Haemophilus influenzae isolate 2019 expressing GFP isolated from patient with COPD assessed as decrease in maximal thickness of biofilm at 0.25 ug/mL after 4 days; format: functional, organism-based; method in brief: as §1
[34] = tested on: Haemophilus influenzae; experiment: Antimicrobial activity against nontypeable Haemophilus influenzae isolate 2019 expressing GFP isolated from patient with COPD assessed as decrease in biomass of 2 days established biofilm measured on day 4 using flow cell culture; format: functional, organism-based; method in brief: as §1

With `CC[C@H]1OC(=O)[C@H](C)[C@@H](O[C@H]2C[C@@](C)(OC)[C@@H](O)[C@H](C)O2)[C@H](C)[C@@H](O[C@@H]2O[C@H](C)C[C@H](N(C)C)[C@H]2O)[C@](C)(O)C[C@@H](C)C(=O)[C@H](C)[C@@H](O)[C@]1(C)O` the Activity [1] was “inactive”.
For `CC[C@H]1OC(=O)[C@H](C)[C@@H](O[C@H]2C[C@@](C)(OC)[C@@H](O)[C@H](C)O2)[C@H](C)[C@@H](O[C@@H]2O[C@H](C)C[C@H](N(C)C)[C@H]2O)[C@](C)(O)C[C@@H](C)CN(C)[C@H](C)[C@@H](O)[C@]1(C)O` [AZITHROMYCIN], the Activity [2] was 44 min, the Activity [3] was “inactive” and the MIC [4] was 0.5 µg/mL (≈ 0.668 µM). For the same compound, the Activity [5] was “Active”, the Activity [6] was “Active” and the Activity [7] was “Active”. The Activity [8] was “Active”, the Activity [9] was “Active” and the Activity [10] was “inactive”. The Activity [11] was “inactive”, the Activity [12] was “Active” and the Activity [13] was “Active”. For the same compound, the Activity [14] was “Active”, the Activity [15] was “Active” and the Activity [16] was “Active”. For the same compound, the Activity [17] was “Active”, the Activity [18] was “Active” and the Activity [19] was “Active”. For the same compound, the Activity [20] was “Active”, the Activity [21] was “Active” and the Activity [22] was “inactive”. For the same compound, the Activity [23] was “inactive”.
GENTAMICIN was tested, and the Activity [24] was 51 min, the Activity [25] was “Active” and the MIC [26] was 2 µg/mL. The Activity [1] was “Active”, the Activity [27] was “Active” and the Activity [28] was “Active”. For the same compound, the Activity [29] was “Active”, the Activity [30] was “inactive” and the Activity [31] was “inactive”. The Activity [32] was “inactive”, the Activity [33] was “inactive” and the Activity [34] was “Dose-dependent effect”.
